The term residual activity denotes the signal under treatment as a percentage of the control signal. Read a low residual activity as little activity left. As a reminder, the inhibition is the drop in the measured response relative to a control, in per cent.

Each structure is given as a SMILES string. Activity calls are given as the source filed them. The rule behind the calls is not given here.

Consider three compounds from ChEMBL document CHEMBL5696442, “Discovery of type II inhibitors of TGFβ-activated kinase 1 (TAK1) and mitogen-activated protein kinase kinase kinase kinase 2 (MAP4K2)” (J Med Chem, 2015).

In experiment [1] the target is LIM domain kinase 1 (Homo sapiens) (UniProt P53667). The experiment is described as follows: Inhibition of LIMK1 (unknown origin) at 1 uM by Ambit Kinomescan binding assay relative to control; values are per cent of control.
For experiment [2], the target named is Ephrin type-A receptor 6 (Homo sapiens) (UniProt Q9UF33). As to the kind of experiment: Inhibition of EPHA6 (unknown origin) at 1 uM by Ambit Kinomescan binding assay relative to control; values are per cent of control.
In experiment [3] the target is Serine/threonine-protein kinase 4 (Homo sapiens) (UniProt Q13043). The experiment is described as follows: Inhibition of MST1 Lys2 labeling site harbouring DIKAGNILLNTEGHAK in human A-375 cells at 0.05 uM by KiNativ Profiling analysis relative to control.
The target of experiment [4] is Ribosomal protein S6 kinase alpha-1 (Homo sapiens) (UniProt Q15418). The experiment is described as follows: Inhibition of C-terminal RSK1 kinase domain 2 (unknown origin) at 1 uM by Ambit Kinomescan binding assay relative to control. In outline: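 In vitro ATP-site competition binding assay against a panel of over 420 kinases (KinomeScan), with compound tested at 10 or 1 μM.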

Experiment [5] addresses Protein kinase C epsilon type (Homo sapiens) (UniProt Q02156). The experiment is described as follows: Inhibition of PRKCE (unknown origin) at 10 uM by Ambit Kinomescan binding assay relative to control.
Experiment [6] has as its target TRAF2 and NCK-interacting protein kinase (Homo sapiens) (UniProt Q9UKE5). The experiment is described as follows: Inhibition of ZC2/TNIK K2 labeling site in human Huh-7 cells at 1 uM by KiNativ Profiling analysis relative to control. The format is cell-based.
For experiment [7], the target named is Tyrosine-protein kinase CSK (Homo sapiens, UniProt P41240). As to the kind of experiment: Inhibition of CSK ACT labeling site harbouring VSDFGLTKEASSTQDTGK in human A-375 cells at 5 uM by KiNativ Profiling analysis relative to control. It is filed as cell-based.
Experiment [8] has as its target Serine/threonine-protein kinase MARK2 (Homo sapiens) (UniProt Q7KZI7). The experiment is described as follows: Inhibition of MARK2 K1 labeling site harbouring HILTGKEVAVKIIDKTQLNSSSLQK in human Huh-7 cells at 1 uM by KiNativ Profiling analysis relative to control. The format is cell-based.
Experiment [9] deals with T1, Interleukin-1 receptor-associated kinase 4 (Homo sapiens) (UniProt Q9NWZ3).
T1 sequence (whole entry): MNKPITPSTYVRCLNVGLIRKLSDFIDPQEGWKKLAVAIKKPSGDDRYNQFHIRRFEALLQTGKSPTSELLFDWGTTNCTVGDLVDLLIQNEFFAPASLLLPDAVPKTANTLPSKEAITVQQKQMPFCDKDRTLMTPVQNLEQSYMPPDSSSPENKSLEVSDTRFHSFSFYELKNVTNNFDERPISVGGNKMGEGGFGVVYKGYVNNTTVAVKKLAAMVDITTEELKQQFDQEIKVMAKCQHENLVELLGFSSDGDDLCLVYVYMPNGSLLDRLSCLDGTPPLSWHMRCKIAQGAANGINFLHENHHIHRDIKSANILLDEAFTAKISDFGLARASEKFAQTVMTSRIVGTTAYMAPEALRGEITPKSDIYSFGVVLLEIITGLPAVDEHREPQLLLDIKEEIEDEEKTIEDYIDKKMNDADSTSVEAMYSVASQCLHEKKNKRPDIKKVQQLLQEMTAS
As to the kind of experiment: Inhibition of IRAK4 K2 labeling site in human Huh-7 cells at 10 uM by KiNativ Profiling analysis relative to control. The format is cell-based.

For experiment [10], the system named is Tyrosine-protein kinase ABL1 (Homo sapiens), P00519 [F317I]. The experiment is described as follows: Inhibition of ABL1 F317I mutant (unknown origin) at 10 uM by Ambit Kinomescan binding assay relative to control.
Experiment [11] addresses Serine/threonine-protein kinase mTOR (Homo sapiens) (UniProt P42345). The experiment is described as follows: Inhibition of FRAP ATP labeling site in human Huh-7 cells at 10 uM by KiNativ Profiling analysis relative to control. It is filed as cell-based.
Experiment [12] deals with Interferon-induced, double-stranded RNA-activated protein kinase (Homo sapiens) (UniProt P19525). As to the kind of experiment: Inhibition of PKR ACT labeling site in human Huh-7 cells at 1 uM by KiNativ Profiling analysis relative to control. The format is cell-based.
The target in experiment [13] is Cyclin-dependent kinase 11B (Homo sapiens) (UniProt P21127). The experiment is described as follows: Inhibition of CDK11 Lys2 labeling site in human Huh-7 cells at 1 uM by KiNativ Profiling analysis relative to control. The format is cell-based.
Experiment [14] addresses T2, Inhibitor of nuclear factor kappa-B kinase subunit beta (Homo sapiens) (UniProt O14920).
T2 sequence (whole entry): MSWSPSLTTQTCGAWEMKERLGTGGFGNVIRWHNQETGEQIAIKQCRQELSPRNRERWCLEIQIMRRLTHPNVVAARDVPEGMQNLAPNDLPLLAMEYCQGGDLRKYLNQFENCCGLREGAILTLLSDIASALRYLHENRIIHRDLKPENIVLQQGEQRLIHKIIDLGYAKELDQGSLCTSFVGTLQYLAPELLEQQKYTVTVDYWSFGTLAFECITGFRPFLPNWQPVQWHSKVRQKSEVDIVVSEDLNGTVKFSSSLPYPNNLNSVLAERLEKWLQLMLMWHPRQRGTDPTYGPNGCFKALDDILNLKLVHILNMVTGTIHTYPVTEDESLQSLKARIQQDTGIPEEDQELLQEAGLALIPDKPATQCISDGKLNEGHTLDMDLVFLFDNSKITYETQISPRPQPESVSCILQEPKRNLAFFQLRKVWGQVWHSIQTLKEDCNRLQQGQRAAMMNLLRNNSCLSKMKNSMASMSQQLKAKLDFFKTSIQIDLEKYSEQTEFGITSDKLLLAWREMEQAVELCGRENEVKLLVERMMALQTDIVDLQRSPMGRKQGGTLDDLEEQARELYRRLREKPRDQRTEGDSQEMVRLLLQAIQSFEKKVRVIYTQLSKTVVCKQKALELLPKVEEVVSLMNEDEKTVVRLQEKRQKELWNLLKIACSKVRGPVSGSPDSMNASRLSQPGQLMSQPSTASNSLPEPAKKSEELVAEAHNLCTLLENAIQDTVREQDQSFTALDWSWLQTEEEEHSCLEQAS
The experiment is described as follows: Inhibition of IKKb Lys2 labeling site in human Huh-7 cell lysate at 1 uM by KiNativ Profiling analysis relative to control. It is filed as subcellular.

The target in experiment [15] is Ribosomal protein S6 kinase alpha-5 (Homo sapiens) (UniProt O75582). As to the kind of experiment: Inhibition of MSK1 domain1 ATP labeling site in human Huh-7 cell lysate at 1 uM by KiNativ Profiling analysis relative to control. It is filed as subcellular.
Sequence of Ribosomal protein S6 kinase alpha-5 (Homo sapiens) (O75582 whole entry, looked up, the tested form may be a part): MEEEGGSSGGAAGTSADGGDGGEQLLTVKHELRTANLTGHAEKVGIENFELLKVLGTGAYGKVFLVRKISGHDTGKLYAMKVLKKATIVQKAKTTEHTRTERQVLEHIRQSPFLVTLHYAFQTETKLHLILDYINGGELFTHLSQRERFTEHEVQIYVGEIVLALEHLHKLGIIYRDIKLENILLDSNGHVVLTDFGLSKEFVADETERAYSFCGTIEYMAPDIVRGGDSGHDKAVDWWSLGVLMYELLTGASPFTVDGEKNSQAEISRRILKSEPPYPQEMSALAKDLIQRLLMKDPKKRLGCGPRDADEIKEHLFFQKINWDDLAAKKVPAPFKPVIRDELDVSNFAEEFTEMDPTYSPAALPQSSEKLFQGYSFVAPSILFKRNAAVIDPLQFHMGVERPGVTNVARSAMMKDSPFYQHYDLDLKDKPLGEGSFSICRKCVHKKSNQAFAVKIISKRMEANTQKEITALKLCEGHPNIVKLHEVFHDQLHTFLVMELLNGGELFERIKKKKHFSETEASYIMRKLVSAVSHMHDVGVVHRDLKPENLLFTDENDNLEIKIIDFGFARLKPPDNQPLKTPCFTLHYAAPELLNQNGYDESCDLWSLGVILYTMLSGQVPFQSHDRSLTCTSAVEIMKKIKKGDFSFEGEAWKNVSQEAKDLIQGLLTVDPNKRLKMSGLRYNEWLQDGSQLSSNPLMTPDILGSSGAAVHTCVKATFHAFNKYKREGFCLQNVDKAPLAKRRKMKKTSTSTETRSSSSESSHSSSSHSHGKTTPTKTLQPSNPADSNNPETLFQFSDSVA

Sequence of LIM domain kinase 1 (Homo sapiens) (P53667 whole entry, looked up, the tested form may be a part): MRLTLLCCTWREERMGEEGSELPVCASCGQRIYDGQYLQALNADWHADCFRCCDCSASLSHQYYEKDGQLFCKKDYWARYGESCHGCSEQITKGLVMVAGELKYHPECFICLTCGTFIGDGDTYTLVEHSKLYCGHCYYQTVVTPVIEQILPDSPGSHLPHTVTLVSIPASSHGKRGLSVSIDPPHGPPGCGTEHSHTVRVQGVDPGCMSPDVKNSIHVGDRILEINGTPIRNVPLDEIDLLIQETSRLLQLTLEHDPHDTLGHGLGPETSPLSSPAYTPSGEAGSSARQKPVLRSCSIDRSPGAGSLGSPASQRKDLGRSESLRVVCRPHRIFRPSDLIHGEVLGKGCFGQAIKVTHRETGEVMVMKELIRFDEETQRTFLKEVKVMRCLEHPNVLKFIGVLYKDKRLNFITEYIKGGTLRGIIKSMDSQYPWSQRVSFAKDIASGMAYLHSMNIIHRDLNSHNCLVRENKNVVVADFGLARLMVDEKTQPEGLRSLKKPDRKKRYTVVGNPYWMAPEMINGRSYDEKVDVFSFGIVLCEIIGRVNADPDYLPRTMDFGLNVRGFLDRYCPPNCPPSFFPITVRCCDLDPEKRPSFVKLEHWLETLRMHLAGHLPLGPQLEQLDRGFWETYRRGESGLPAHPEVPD
Sequence of Ephrin type-A receptor 6 (Homo sapiens) (Q9UF33 whole entry): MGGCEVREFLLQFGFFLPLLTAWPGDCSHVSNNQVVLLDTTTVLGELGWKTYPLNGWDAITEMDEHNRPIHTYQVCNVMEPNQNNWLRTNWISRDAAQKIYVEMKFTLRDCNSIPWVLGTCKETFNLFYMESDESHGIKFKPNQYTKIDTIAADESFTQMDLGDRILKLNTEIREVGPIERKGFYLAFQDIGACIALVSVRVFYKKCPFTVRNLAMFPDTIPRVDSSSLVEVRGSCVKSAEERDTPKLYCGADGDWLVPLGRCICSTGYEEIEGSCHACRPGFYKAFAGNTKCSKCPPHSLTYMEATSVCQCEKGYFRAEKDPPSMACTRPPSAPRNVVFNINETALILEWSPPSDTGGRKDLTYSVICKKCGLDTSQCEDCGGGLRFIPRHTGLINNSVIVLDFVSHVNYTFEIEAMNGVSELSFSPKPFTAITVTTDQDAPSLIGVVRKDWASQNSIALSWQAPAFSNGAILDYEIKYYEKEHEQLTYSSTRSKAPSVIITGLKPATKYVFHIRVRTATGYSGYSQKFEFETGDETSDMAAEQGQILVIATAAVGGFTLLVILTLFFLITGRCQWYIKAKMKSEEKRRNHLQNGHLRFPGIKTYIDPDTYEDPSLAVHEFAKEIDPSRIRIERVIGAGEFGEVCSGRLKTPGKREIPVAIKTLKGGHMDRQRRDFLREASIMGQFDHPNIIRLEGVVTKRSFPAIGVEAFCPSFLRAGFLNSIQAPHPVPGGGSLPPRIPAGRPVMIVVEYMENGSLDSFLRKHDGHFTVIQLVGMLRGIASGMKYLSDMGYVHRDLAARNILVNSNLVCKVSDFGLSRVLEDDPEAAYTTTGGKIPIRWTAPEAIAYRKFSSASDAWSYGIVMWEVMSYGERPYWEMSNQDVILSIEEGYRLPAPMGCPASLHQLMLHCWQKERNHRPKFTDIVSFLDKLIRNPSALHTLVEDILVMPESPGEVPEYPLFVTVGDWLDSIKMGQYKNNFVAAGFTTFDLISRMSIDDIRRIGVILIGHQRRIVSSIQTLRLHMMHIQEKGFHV
Sequence of Tyrosine-protein kinase CSK (P41240 2-450 limits assumed): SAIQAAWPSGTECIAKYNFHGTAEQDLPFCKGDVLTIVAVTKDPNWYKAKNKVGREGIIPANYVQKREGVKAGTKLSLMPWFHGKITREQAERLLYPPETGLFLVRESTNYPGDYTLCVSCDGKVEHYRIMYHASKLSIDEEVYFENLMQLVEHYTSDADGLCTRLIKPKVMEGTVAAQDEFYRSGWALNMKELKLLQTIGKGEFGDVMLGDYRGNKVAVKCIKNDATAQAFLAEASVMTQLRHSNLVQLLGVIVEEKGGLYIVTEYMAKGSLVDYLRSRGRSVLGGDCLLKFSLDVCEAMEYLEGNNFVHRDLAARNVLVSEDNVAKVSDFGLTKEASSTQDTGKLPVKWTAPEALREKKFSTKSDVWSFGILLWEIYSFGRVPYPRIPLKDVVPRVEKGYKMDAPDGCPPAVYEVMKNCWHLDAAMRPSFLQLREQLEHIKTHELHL
Sequence of Protein kinase C epsilon type (Homo sapiens) (Q02156 whole entry): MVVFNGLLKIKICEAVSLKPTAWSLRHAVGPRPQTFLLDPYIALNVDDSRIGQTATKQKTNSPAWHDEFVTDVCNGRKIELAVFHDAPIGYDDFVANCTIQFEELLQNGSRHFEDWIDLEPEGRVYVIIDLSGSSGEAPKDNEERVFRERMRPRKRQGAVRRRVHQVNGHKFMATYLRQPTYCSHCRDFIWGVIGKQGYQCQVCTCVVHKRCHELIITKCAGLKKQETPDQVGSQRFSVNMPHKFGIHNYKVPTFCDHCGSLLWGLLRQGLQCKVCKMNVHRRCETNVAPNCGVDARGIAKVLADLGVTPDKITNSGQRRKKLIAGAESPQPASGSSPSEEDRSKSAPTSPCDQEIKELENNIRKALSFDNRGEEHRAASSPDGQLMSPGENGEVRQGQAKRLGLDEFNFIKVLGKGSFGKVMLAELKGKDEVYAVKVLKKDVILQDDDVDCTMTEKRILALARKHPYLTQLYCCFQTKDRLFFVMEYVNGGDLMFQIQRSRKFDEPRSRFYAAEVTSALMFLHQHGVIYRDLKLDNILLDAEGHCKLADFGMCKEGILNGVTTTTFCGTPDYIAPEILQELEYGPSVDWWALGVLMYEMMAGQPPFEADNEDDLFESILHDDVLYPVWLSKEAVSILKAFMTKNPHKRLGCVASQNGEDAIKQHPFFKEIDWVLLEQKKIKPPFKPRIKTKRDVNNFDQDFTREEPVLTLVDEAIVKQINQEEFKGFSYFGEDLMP
Sequence of Ribosomal protein S6 kinase alpha-1 (Homo sapiens) (Q15418 whole entry, the tested form may be a part): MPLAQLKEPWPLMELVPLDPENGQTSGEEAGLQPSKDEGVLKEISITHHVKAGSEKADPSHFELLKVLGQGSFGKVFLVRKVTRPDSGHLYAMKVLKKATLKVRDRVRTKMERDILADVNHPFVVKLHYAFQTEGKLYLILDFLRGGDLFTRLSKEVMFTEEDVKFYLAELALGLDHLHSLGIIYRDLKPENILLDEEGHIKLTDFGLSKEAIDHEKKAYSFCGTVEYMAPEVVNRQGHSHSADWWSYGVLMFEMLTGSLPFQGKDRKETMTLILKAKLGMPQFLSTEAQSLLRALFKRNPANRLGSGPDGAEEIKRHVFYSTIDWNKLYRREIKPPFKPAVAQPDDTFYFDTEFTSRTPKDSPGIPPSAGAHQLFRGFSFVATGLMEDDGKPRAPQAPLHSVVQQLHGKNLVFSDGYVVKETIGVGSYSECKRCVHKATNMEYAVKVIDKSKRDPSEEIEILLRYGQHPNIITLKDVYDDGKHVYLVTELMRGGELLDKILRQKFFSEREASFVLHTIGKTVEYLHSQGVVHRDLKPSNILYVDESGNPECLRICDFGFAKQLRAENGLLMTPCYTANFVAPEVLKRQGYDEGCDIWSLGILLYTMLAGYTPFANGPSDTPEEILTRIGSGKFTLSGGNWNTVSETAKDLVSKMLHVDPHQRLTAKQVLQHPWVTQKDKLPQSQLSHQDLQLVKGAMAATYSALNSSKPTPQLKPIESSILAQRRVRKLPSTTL
Sequence of Interferon-induced, double-stranded RNA-activated protein kinase (Homo sapiens) (P19525 whole entry): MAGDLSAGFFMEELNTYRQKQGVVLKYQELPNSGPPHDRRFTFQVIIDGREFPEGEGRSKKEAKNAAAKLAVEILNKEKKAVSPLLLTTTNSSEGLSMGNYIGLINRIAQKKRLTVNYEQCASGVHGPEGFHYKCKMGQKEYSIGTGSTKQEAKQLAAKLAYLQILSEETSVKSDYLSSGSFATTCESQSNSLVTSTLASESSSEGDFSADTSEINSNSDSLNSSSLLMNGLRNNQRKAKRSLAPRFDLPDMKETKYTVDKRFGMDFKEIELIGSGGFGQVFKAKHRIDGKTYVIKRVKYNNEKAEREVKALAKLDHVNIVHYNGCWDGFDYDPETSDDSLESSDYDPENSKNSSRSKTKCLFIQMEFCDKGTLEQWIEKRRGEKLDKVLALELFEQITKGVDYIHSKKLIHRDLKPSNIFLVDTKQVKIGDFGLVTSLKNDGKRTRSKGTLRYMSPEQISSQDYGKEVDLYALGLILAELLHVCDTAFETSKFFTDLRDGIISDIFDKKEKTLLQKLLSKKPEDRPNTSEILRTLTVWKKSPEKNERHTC

For the compound `CCN1CCN(Cc2ccc(NC(=O)c3ccc(C)c(/C=C/c4cnc5[nH]ccc5c4OC)c3)cc2C(F)(F)F)CC1`, the residual activity came out at 25% in experiment [1] and 29% in experiment [2]. Also, the inhibition was -7% in [3] and 50% in experiment [4].
As for `CCN1CCN(Cc2ccc(NC(=O)c3ccc(C)c(Oc4ccnc5[nH]ccc45)c3)cc2C(F)(F)F)CC1`, the inhibition in [5] was 20%; in [6], 23%; in experiment [7] it was 79%; in experiment [9] it was 17.8%; in experiment [10] it was 0.05%; in experiment [12], 48.5%. For the same compound, the inhibition result in experiment [8] and in experiment [11] was “inactive” each time.
On to `CNc1cc(Oc2cc(C(=O)Nc3cc(N4CCN(C)CC4)cc(C(F)(F)F)c3)ccc2C)ncn1`, for which the inhibition is 25.8% in experiment [13], -5.1% in [14] and -8% in [15].
